# Source: ChEMBL document CHEMBL1124502, “Novel indolecarboxamidotetrazoles as potential antiallergy agents” (J Med Chem, 1989)
# pIC50: −log10 of the molar value.
# Key:
# Homo sapiens [1] = species on record: Homo sapiens; experiment: (§1) Inhibition of anti-IgE antibody-stimulated histamine release in human basophills at 10 uM; format: functional
# Method in brief: (§2)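 Human leukocytes isolated after red-cell sedimentation, washed, suspended in buffer; preincubated with compound then challenged with anti-IgE. Released histamine measured by automated fluorometric assay; percent inhibition versus undrugged anti-IgE-challenged controls.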
# [2] = molecular target: T1, High affinity immunoglobulin epsilon receptor subunit alpha (Homo sapiens) (UniProt P12319); experiment: (§3) Inhibition of anti-IgE antibody-stimulated histamine release in human basophills at 33 uM; format: functional; method in brief: as §2
# T1 sequence (whole entry): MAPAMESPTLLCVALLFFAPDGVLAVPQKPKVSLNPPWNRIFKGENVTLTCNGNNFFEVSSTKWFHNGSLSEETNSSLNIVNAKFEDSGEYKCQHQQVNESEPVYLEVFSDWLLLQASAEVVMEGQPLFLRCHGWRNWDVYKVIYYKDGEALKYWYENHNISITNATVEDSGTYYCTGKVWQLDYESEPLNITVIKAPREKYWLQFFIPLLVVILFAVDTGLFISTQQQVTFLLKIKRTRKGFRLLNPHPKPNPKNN
# [3] = molecular target: T1, High affinity immunoglobulin epsilon receptor subunit alpha (Homo sapiens); experiment: as §1; format: functional; method in brief: as §2
# Homo sapiens [4] = species on record: Homo sapiens; experiment: Inhibition of anti-IgE antibody stimulated histamine release in human lung, at 75 uM compound concentration; […]; format: functional
# Cavia porcellus [5] = species on record: Cavia porcellus; experiment: Inhibition of ovalbumin-stimulated histamine release in guinea pig lung, at 75 uM compound concentration; […]; format: functional
# Cavia porcellus [6] = species on record: Cavia porcellus; experiment: Inhibition of ovalbumin-stimulated histamine release in guinea pig lung; format: functional, organism-based
# Homo sapiens [7] = species on record: Homo sapiens; experiment: as §3; format: functional, organism-based; method in brief: as §2
# Homo sapiens [8] = species on record: Homo sapiens; experiment: Inhibition of anti-IgE antibody-stimulated histamine release in human basophills at 33 uM; c = sample fluorescence interferes with the histamine assay; format: functional; method in brief: as §2
# Cavia porcellus [9] = species on record: Cavia porcellus; experiment: Inhibition of ovalbumin stimulated histamine release in guinea pig lung
# Homo sapiens [10] = species on record: Homo sapiens; experiment: Inhibition of anti-IgE antibody stimulated histamine release in human basophils; format: functional
# Method in brief: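 Human leukocytes obtained after red-cell sedimentation, washed and suspended in buffer, preincubated with drug, then challenged with anti-IgE. Histamine quantified by automated fluorometric assay; percent inhibition vs nondrug anti-IgE-challenged controls. IC50 from threefold concentrations 1–100 μM.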
# Homo sapiens [11] = species on record: Homo sapiens; experiment: Inhibition of anti-IgE antibody stimulated histamine release in human lung; format: functional, organism-based
# Method in brief: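 Grossly normal human lung from lobectomy, dissected, chopped into 25–75-mg fragments, washed, held overnight in Tyrode's buffer at room temperature, rewashed. About 400 mg tissue at 37 °C in Tyrode's for 10 min, drug or vehicle added, 10 min later anti-IgE (final 3:1000), 30 min further incubation, supernatant sampled for histamine.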
smiles,measurement,setting,value
CCOc1c(C(=O)Nc2nn[nH]n2)n(-c2ccccc2)c2ccc(OC)cc12,Inhibition,Homo sapiens [1],55%
same,inhibition,[2],73%
COc1ccc2c(c1)c(Sc1ccccc1)c(C(=O)Nc1nn[nH]n1)n2-c1ccccc1,inhibition,[3],30%
same,inhibition,[2],82%
CCOc1c(C(=O)Nc2nn[nH]n2)[nH]c2ccc(OC)cc12,inhibition,[3],7%
same,inhibition,[2],46%
COc1ccc2c(c1)c(O)c(C(=O)Nc1nn[nH]n1)n2-c1ccccc1,inhibition,[2],< 25%
O=C([O-])c1cc(=O)c2c(OCC(O)COc3cccc4oc(C(=O)[O-])cc(=O)c34)cccc2o1.[Na+].[Na+] [CROMOLYN SODIUM],Inhibition,Homo sapiens [4],<=25%
same,Inhibition,Cavia porcellus [5],<=25%
same,inhibition,[2],< 25%
CC(C)Oc1c(C(=O)Nc2nn[nH]n2)n(-c2ccccc2)c2ccc(O)cc12,inhibition,[2],< 25%
COc1ccc(-n2c(C(=O)Nc3nn[nH]n3)c(OC(C)C)c3cc(OC)ccc32)cc1,inhibition,[3],16%
same,inhibition,[2],49%
CC(C)Oc1c(C(=O)Nc2nn[nH]n2)n(-c2ccccc2)c2ccc(Br)cc12,inhibition,[3],7%
same,inhibition,[2],33%
COc1ccc2c(c1)c(C(C)C)c(C(=O)Nc1nn[nH]n1)n2-c1ccccc1,inhibition,[2],< 25%
COc1ccc2c(c1)c1oc(C(=O)Nc3nnn[nH]3)c(OC)c1n2-c1ccccc1.NC(N)=NCCC[C@H](N)C(=O)O,pIC50,Cavia porcellus [6],4.87
same,pIC50,Homo sapiens [7],5.07
CCCCCCCCCOc1c(C(=O)Nc2nn[nH]n2)n(-c2ccccc2)c2ccc(OC)cc12,inhibition,Homo sapiens [8],Sample fluorescence interferes with histamine assay
COc1ccc2c(c1)c(OCc1ccccc1)c(C(=O)Nc1nn[nH]n1)n2-c1ccccc1,inhibition,[3],43%
same,inhibition,[2],84%
CC(C)Oc1c(C(=O)Nc2nn[nH]n2)n(-c2ccccc2)c2ccc(OCc3ccccc3)cc12,inhibition,[3],65%
same,inhibition,[2],66%
COc1ccc2c(c1)c(OC(C)C)c(C(=O)Nc1nn[nH]n1)n2Cc1ccccc1,inhibition,[3],61%
same,inhibition,[2],69%
CCCc1c2oc(C(=O)O)cc(=O)c2cc2c(=O)cc(C(=O)O)n(CC)c12 [NEDOCROMIL],Inhibition,Homo sapiens [4],<=25%
same,Inhibition,Cavia porcellus [5],<=25%
same,inhibition,[2],< 25%
COc1ccc(-n2c(C(=O)Nc3nn[nH]n3)c(OC(C)C)c3ccccc32)cc1,inhibition,[2],< 25%
CC(C)Oc1c(C(=O)Nc2nn[nH]n2)n(-c2ccccc2)c2ccccc12,inhibition,[2],< 25%
COc1ccc2c(c1)c(SC(C)C)c(C(=O)Nc1nn[nH]n1)n2-c1ccccc1,inhibition,[3],13%
same,inhibition,[2],50%
O=C(Nc1nn[nH]n1)c1c(OCc2ccccc2)c2ccccc2n1-c1ccccc1,inhibition,[2],< 25%
COc1ccc2c(c1)c(OC(C)C)c(-c1nn[nH]n1)n2-c1ccccc1,inhibition,[3],25%
same,inhibition,[2],37%
COc1ccc2c(c1)c(OC)c(C(=O)Nc1nn[nH]n1)n2-c1ccccc1,inhibition,[3],46%
same,inhibition,[2],74%
COc1ccc2[nH]c(C(=O)Nc3nn[nH]n3)c(OC(C)C)c2c1,inhibition,[3],17%
same,inhibition,[2],62%
CCOc1c(C(=O)Nc2nn[nH]n2)n(Cc2ccccc2)c2ccc(OC)cc12,inhibition,[3],26%
same,inhibition,[2],55%
COc1cccc2c1c(OC(C)C)c(C(=O)Nc1nn[nH]n1)n2-c1ccccc1,inhibition,[2],< 25%
COc1ccc2c(c1)c(SC)c(C(=O)Nc1nn[nH]n1)n2-c1ccccc1,inhibition,[3],20%
same,inhibition,[2],66%
COc1ccc2c(c1)c(S(C)(=O)=O)c(C(=O)Nc1nn[nH]n1)n2-c1ccccc1,inhibition,[2],< 25%
COc1ccc2c(c1)c(OC(C)C)c(C(=O)Nc1nn[nH]n1)n2-c1ccccc1,inhibition,[3],46%
same,pIC50,Cavia porcellus [9],4.57
same,pIC50,Homo sapiens [10],4.82
same,inhibition,[2],82%
same,pIC50,Homo sapiens [11],4.78
Cc1ccc2c(c1)c(OC(C)C)c(C(=O)Nc1nn[nH]n1)n2-c1ccccc1,inhibition,[2],< 25%
COc1ccc2c(c1)c(OC(C)C)c(C(=O)Nc1nn[nH]n1)n2C,inhibition,[3],18%
same,inhibition,[2],45%
CC(C)Oc1c(C(=O)Nc2nn[nH]n2)n(-c2ccccc2)c2ccc(Cl)cc12,inhibition,[3],18%
same,inhibition,[2],72%
COc1ccc2c(c1)cc(C(=O)Nc1nn[nH]n1)n2-c1ccccc1,inhibition,[2],< 25%
COc1ccc2c(OC(C)C)c(C(=O)Nc3nn[nH]n3)n(-c3ccccc3)c2c1,inhibition,[3],24%
same,inhibition,[2],50%
COc1ccc2c(c1)c(Oc1ccc([N+](=O)[O-])cc1)c(C(=O)Nc1nn[nH]n1)n2-c1ccccc1,inhibition,[2],< 25%
CC(C)Oc1c(C(=O)Nc2nn[nH]n2)n(-c2ccccc2)c2cc(Cl)c(Cl)cc12,inhibition,[3],40%
same,inhibition,[2],84%
